The results in this text go back to ChEMBL document CHEMBL1275546, “Use of gyrase resistance mutants to guide selection of 8-methoxy-quinazoline-2,4-diones” (2008).

Converted amounts (≈) assume the structure as drawn. The source made the active and inactive calls. The rule behind the calls is not given here.

Broadly, the MIC is the least concentration at which growth counts as inhibited. A low value points to greater potency.

In experiment [1] the test system is Escherichia coli. The experiment can be described thus: Ratio of MIC for Escherichia coli K-12 KD2934 harboring gyrB K447E mutant gene to MIC for Escherichia coli K-12 KD1397 harboring wild type gyrB gene. The experiment is classed as functional. Put shortly: (§1)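 Isogenic E. coli K-12 tolC::Tn10 strains made by P1 transduction. Each grown in LB to mid-exponential phase, diluted to 10^{4-5} CFU/ml in LB tubes with drug, incubated overnight at 37°C. MIC = lowest concentration blocking visible growth. Ratio = mutant MIC divided by KD1397 (gyr+) MIC.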

Experiment [2] concerns Escherichia coli. Briefly: Ratio of MIC for Escherichia coli K-12 KD2932 harboring gyrB D426N mutant gene to MIC for Escherichia coli K-12 KD1397 harboring wild type gyrB gene. The experiment is classed as functional. Put shortly:
as §1

The test system of experiment [3] is Escherichia coli. Briefly: Ratio of MIC for Escherichia coli K-12 KD2862 harboring gyrA S83L mutant gene to MIC for Escherichia coli K-12 KD1397 harboring wild type gyrA gene. Format: functional. Put shortly:
as §1

Experiment [4] has as its system Escherichia coli. Briefly: Ratio of MIC for Escherichia coli K-12 KD2864 harboring gyrA A84P mutant gene to MIC for Escherichia coli K-12 KD1397 harboring wild type gyrA gene. The experiment is classed as functional. Put shortly: as §1
Experiment [5] concerns Escherichia coli. Briefly: Ratio of MIC for Escherichia coli K-12 KD2876 harboring gyrA S83W mutant gene to MIC for Escherichia coli K-12 KD1397 harboring wild type gyrA gene. Format: functional. The gist of the method: as §1
The subject of experiment [6] is Escherichia coli. The experiment can be described thus: Ratio of MIC for Escherichia coli K-12 KD2878 harboring gyrA A67S mutant gene to MIC for Escherichia coli K-12 KD1397 harboring wild type gyrA gene. Format: functional. Put shortly:
as §1

Experiment [7] has as its system Escherichia coli. Briefly: Ratio of MIC for Escherichia coli K-12 KD2880 harboring gyrA D87Y mutant gene to MIC for Escherichia coli K-12 KD1397 harboring wild type gyrA gene. The experiment is classed as functional. The gist of the method:
as §1

For experiment [8], the system named is Escherichia coli. The experiment can be described thus: Ratio of MIC for Escherichia coli K-12 KD2882 harboring gyrA G81C mutant gene to MIC for Escherichia coli K-12 KD1397 harboring wild type gyrA gene. Format: functional. Put shortly:
as §1

Experiment [9] concerns Escherichia coli. The experiment can be described thus: Ratio of MIC for Escherichia coli K-12 KD2884 harboring gyrA A106H mutant gene to MIC for Escherichia coli K-12 KD1397 harboring wild type gyrA gene. The experiment is classed as functional. The gist of the method:
as §1

In experiment [10] the test system is Escherichia coli. The experiment can be described thus: Ratio of MIC for Escherichia coli K-12 KD2886 harboring gyrA A51V mutant gene to MIC for Escherichia coli K-12 KD1397 harboring wild type gyrA gene. The experiment is classed as functional. Put shortly: as §1
In experiment [11] the test system is Escherichia coli. Briefly: Ratio of MIC for Escherichia coli K-12 KD2955 harboring gyrA D82A mutant gene to MIC for Escherichia coli K-12 KD1397 harboring wild type gyrA gene. The experiment is classed as functional. The gist of the method:
as §1

For experiment [12], the system named is Escherichia coli. Briefly: Ratio of MIC for Escherichia coli K-12 KD2866 harboring gyrA D87Y mutant gene to MIC for Escherichia coli K-12 KD1397 harboring wild type gyrA gene.
For experiment [13], the system named is Escherichia coli. The experiment can be described thus: Antibacterial activity against wild type Escherichia coli K-12 KD1397 harboring gyr gene. The experiment is classed as functional. The gist of the method:
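Broth MIC: E. coli K-12 tolC::Tn10 strain grown in LB to mid-exponential phase, diluted to 10^4-5 CFU/ml in tubes of LB containing drug, incubated overnight at 37°C; MIC = lowest concentration blocking visible growth.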

The subject of experiment [14] is Escherichia coli. Briefly: Bactericidal activity against wild type Escherichia coli K-12 KD1397 at 10 times MIC after 2 hrs. Format: functional, organism-based. The gist of the method:
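Wild-type KD1397 (tolC-deficient), exponential-phase LB culture, exposed to drug at 10× MIC for timed intervals or for 2 h. Samples diluted and plated on drug-free agar for CFU counts. Survival given as fraction of CFU at drug addition.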

Experiment [15] relates to Escherichia coli. Briefly: Bactericidal activity against wild type Escherichia coli K-12 KD1397 at 10 times MIC. The experiment is classed as functional. Put shortly: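 Exponentially growing E. coli K-12 (tolC-deficient via Tn10, gyr+) in LB at 37°C was exposed to drug at 10× the MIC for the indicated times. Aliquots were diluted and plated on drug-free agar to count CFU. Survival is expressed as the fraction of CFU present when drug was added. MIC came from overnight broth tubes inoculated at 10^4-5 CFU/ml and read by eye.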

For experiment [16], the system named is Escherichia coli. The experiment can be described thus: Bactericidal activity against Escherichia coli K-12 KD2866 harboring gyrA D87Y mutant gene assessed as bacterial count at 10 times MIC. Format: functional, organism-based.
Experiment [17] has as its system Escherichia coli. Briefly: Bactericidal activity against Escherichia coli K-12 […] harboring gyrA D87Y mutant gene assessed as bacterial count at 10 times MIC after 2 hrs. Format: functional, organism-based.

On to `COc1c(N2CC[C@H](N)C2)c(F)cc2c(=O)[nH]c(=O)n(C3CC3)c12`, for which the figures for the Ratio in the experiment on Escherichia coli [1] and in the experiment on Escherichia coli [2] were less than 1 and 1, respectively.
Consider `COc1c(N2C[C@@H]3CCCN[C@@H]3C2)c(F)cc2c(=O)[nH]c(=O)n(C3CC3)c12`, for which the Ratio is less than 1 in the experiment with Escherichia coli [1] and 1 in the experiment with Escherichia coli [2].
With `COc1c(N2C[C@@H]3CCCN[C@@H]3C2)c(F)cc2c(=O)c(C(=O)O)cn(C3CC3)c12` [MOXIFLOXACIN], the Ratio is recorded as less than 1 with Escherichia coli [1] and 2 with Escherichia coli [2].
With `COc1c(N2CC[C@H](N)C2)c(F)cc2c(=O)n(N)c(=O)n(C3CC3)c12`, the Ratio in the experiment on Escherichia coli [1] is recorded as less than 1; in the experiment on Escherichia coli [2], 1; in the experiment on Escherichia coli [3], 1; in the experiment on Escherichia coli [4], 1; in the experiment on Escherichia coli [5] it was 1; with Escherichia coli [6], 1. For the same compound, the Ratio with Escherichia coli [7], in the experiment with Escherichia coli [8], in the experiment on Escherichia coli [9], in the experiment on Escherichia coli [10], with Escherichia coli [11] and with Escherichia coli [12] was 1 throughout.
For `COc1c(N2CC[C@H](N)C2)c(F)cc2c(=O)c(C(=O)O)cn(C3CC3)c12`, the Ratio with Escherichia coli [1] is given as greater than 1; in the experiment with Escherichia coli [2], 2. Besides, in the experiment with Escherichia coli [13], the MIC came to 0.016 µg/mL (≈ 0.0443 µM).
As to `COc1c(N2C[C@@H]3CCCN[C@@H]3C2)c(F)cc2c(=O)n(N)c(=O)n(C3CC3)c12`, the Ratio with Escherichia coli [1] was less than 1; in the experiment on Escherichia coli [2], 1; in the experiment on Escherichia coli [3] it was 1; in the experiment with Escherichia coli [4] it was 1; with Escherichia coli [5], 1; in the experiment with Escherichia coli [6], 1. Further, the Ratio in the experiment with Escherichia coli [7], in the experiment with Escherichia coli [8], with Escherichia coli [9], with Escherichia coli [10], in the experiment with Escherichia coli [11] and in the experiment on Escherichia coli [12] was 1 each time. The outcome in the experiment with Escherichia coli [14] was inactive.
With `COc1c(N2CC[C@@H](CN)C2)c(F)cc2c(=O)[nH]c(=O)n(C3CC3)c12`, the Ratio with Escherichia coli [1] and in the experiment with Escherichia coli [2] was less than 1 in each case.
Turning to `CCC1CN(c2c(F)cc3c(=O)n(N)c(=O)n(C4CC4)c3c2OC)CCN1` (stereo not drawn), the Ratio in the experiment on Escherichia coli [1] is given as less than 1; in the experiment with Escherichia coli [2] it was 1.
On to `CCC1CN(c2c(F)cc3c(=O)[nH]c(=O)n(C4CC4)c3c2OC)CCN1` (stereo not drawn), for which the Ratio is less than 1 with Escherichia coli [1] and 1 in the experiment with Escherichia coli [2].
In the case of `COc1c(N2CC[C@@H](CN)C2)c(F)cc2c(=O)n(N)c(=O)n(C3CC3)c12`, the Ratio in the experiment on Escherichia coli [1] is reported as less than 1; in the experiment with Escherichia coli [2], less than 1; in the experiment with Escherichia coli [3], 1; in the experiment on Escherichia coli [4], 1; with Escherichia coli [5], 1; in the experiment with Escherichia coli [6], 1. Moreover, the Ratio in the experiment on Escherichia coli [7], in the experiment on Escherichia coli [8], with Escherichia coli [9], in the experiment with Escherichia coli [10], with Escherichia coli [11] and in the experiment on Escherichia coli [12] was 1 throughout. The compound also came in with a minimum inhibitory concentration (MIC) against Escherichia coli [13] of 0.7 µg/mL (≈ 1.93 µM). Moreover, the outcome with Escherichia coli [15], in the experiment with Escherichia coli [16] and with Escherichia coli [17] was Active.
With `CCC1CN(c2c(F)cc3c(=O)c(C(=O)O)cn(C4CC4)c3c2OC)CCN1` (stereo not drawn), the Ratio in the experiment on Escherichia coli [1] is given as less than 1. The Ratio with Escherichia coli [2] amounted to 2. Besides, in the experiment with Escherichia coli [15], the result was Active and the “fold change (FC)” value is 2.
Consider `COc1c(N2CC[C@@H](CN)C2)c(F)cc2c(=O)c(C(=O)O)cn(C3CC3)c12`, for which the Ratio is greater than 1 with Escherichia coli [1] and 2 in the experiment with Escherichia coli [2]. The compound further returned a minimum inhibitory concentration (MIC) in the experiment on Escherichia coli [13] of 0.004 µg/mL (≈ 0.0107 µM).
